Laboratory results from ChEMBL document CHEMBL4270643, “Structure-based drug design: Synthesis and biological evaluation of quinazolin-4-amine derivatives as selective Aurora A kinase inhibitors” (Eur J Med Chem, 2018).
Active and inactive are the calls of the source. No cut-off for these calls is given here.

Columns and labels:
Mus musculus [1] = assay: Toxicity in BALB/c athymic nude mouse xenografted with human MDA-MB-231 cells assessed as effect on MCH level at 30 mg/kg, ig administered every 2 days for 18 days measured post last dose; assay type: organism-based; conditions: in vivo, po
In short: (§1)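 After the 18-day intragastric course (every 2 days), blood cell counts taken from untreated, vehicle and dosed mice; groups compared by unpaired two-tailed t-test; mean ±SD, n=4.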

Mus musculus [2] = assay: Toxicity in BALB/c athymic nude mouse xenografted with human MDA-MB-231 cells assessed as effect on lung weight at 30 mg/kg, ig administered every 2 days for 18 days measured post last dose; assay type: organism-based; conditions: in vivo, po
In short: (§2)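 Xenograft-bearing nude mice dosed intragastrically every 2 days for 18 days; body weight tracked throughout. After treatment ended, liver, lung, kidney and spleen weighed in untreated, vehicle and dosed groups; unpaired two-tailed t-test; mean ±SD, n=4.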

Aurora kinase B [3] = molecular target: T1, Aurora kinase B (Homo sapiens, UniProt Q96GD4); assay: Inhibition of Aurora B (unknown origin) using FAM-labelled peptide as substrate pretreated for 10 mins followed by substrate addition and measured after 60 mins by fluorescence assay
T1 sequence (Q96GD4 whole entry): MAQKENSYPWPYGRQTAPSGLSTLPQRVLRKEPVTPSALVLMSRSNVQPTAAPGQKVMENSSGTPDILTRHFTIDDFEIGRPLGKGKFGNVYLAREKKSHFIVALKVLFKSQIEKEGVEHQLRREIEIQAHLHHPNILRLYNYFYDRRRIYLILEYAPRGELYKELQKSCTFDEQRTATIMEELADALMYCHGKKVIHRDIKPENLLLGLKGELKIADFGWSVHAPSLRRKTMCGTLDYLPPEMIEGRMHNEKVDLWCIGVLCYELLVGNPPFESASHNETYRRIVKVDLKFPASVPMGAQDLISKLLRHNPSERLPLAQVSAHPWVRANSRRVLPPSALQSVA
In short: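 Kinase IC50 values are the mean of at least two independent experiments; selectivity is the Aurora A/B ratio of these IC50s.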

K562 = assay: Antiproliferative activity against human K562 cells after 48 hrs by CCK8 assay; assay type: functional, cell-based; conditions: Homo sapiens, K562, 48 h; read-out: IC50
Mus musculus [4] = assay: Toxicity in BALB/c athymic nude mouse xenografted with human MDA-MB-231 cells assessed as effect on MCHC level at 30 mg/kg, ig administered every 2 days for 18 days measured post last dose; assay type: organism-based; conditions: in vivo, po; in short: as §1
MDA-MB-231 [5] = assay: Antitumor activity against human MDA-MB-231 cells xenografted in BALB/c athymic nude mouse assessed as reduction in tumor size at 30 mg/kg, ig administered every 2 days for 18 days; assay type: functional, organism-based
In short: (§3)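 Nude mice with established MDA-MB-231 xenografts dosed intragastrically every 2 days for 18 days; vehicle control group; n=4 per group. Tumor volume estimated over time and compared by two-way repeated-measures ANOVA; dissected tumors weighed at end. Data as mean ±SD.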

MDA-MB-231 [6] = assay: Induction of morphological changes in human MDA-MB-231 cells assessed as monopolar/multipolar spindle formation at 1 uM by DAPI staining based microscopic analysis; assay type: functional, cell-based
In short: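 MDA-MB-231 cells incubated 24 h with 1 µM compound or 0.1% DMSO; immunofluorescence imaging of centrosomes, spindles and nuclei at ×1000 to score spindle polarity and chromosome alignment at the metaphase plate.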

Mus musculus [7] = assay: Toxicity in BALB/c athymic nude mouse xenografted with human MDA-MB-231 cells assessed as body weight loss at 30 mg/kg, ig administered every 2 days for 18 days measured during compound dosing; assay type: organism-based; conditions: in vivo, po; in short: as §2
Mus musculus [8] = assay: Toxicity in BALB/c athymic nude mouse xenografted with human MDA-MB-231 cells assessed as effect on WBC level at 30 mg/kg, ig administered every 2 days for 18 days measured post last dose; assay type: organism-based; conditions: in vivo, po; in short: as §1
Aurora kinase B [9] = molecular target: T1, Aurora kinase B; assay: Inhibition of Aurora B in human 293T cells assessed as reduction in histone H3 phosphorylation at Ser10 residue at 1 to 2 uM after 24 hrs by Western blot analysis; assay type: cell-based
In short: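 293T cells treated 24 h with increasing doses or 0.1% DMSO control; lysates probed by Western blot for p-Aurora A (Thr288) and p-histone H3 (Ser10), with GAPDH as loading control.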

Mus musculus [10] = assay: Toxicity in BALB/c athymic nude mouse xenografted with human MDA-MB-231 cells assessed as effect on kidney weight at 30 mg/kg, ig administered every 2 days for 18 days measured post last dose; assay type: organism-based; conditions: in vivo, po; in short: as §2
Mus musculus [11] = assay: Toxicity in BALB/c athymic nude mouse xenografted with human MDA-MB-231 cells assessed as effect on MCV level at 30 mg/kg, ig administered every 2 days for 18 days measured post last dose; assay type: organism-based; conditions: in vivo, po; in short: as §1
MOLT-4 = assay: Antiproliferative activity against human MOLT4 cells after 48 hrs by CCK8 assay; assay type: functional, cell-based; conditions: Homo sapiens, MOLT-4, 48 h; read-out: IC50
Mus musculus [12] = assay: Toxicity in BALB/c athymic nude mouse xenografted with human MDA-MB-231 cells assessed as effect on HGB level at 30 mg/kg, ig administered every 2 days for 18 days measured post last dose; assay type: organism-based; conditions: in vivo, po; in short: as §1
MDA-MB-231 [13] = assay: Induction of apoptosis in human MDA-MB-231 cells assessed as annexin-V positive cells at 5 uM after 48 hrs by Annexin-V-FITC/propidium iodide staining based flow cytometry (reference value: 15.46 +/- 1.18%); assay type: functional
MDA-MB-231 [14] = assay: Antiproliferative activity against human MDA-MB-231 cells after 48 hrs by CCK8 assay; assay type: functional, cell-based; conditions: MDA-MB-231, 48 h
MDA-MB-231 [15] = assay: Inhibition of colony formation in human MDA-MB-231 cells assessed as reduction in number of colonies at 3 uM after 7 days by crystal violet staining based assay; assay type: functional, cell-based
In short: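 Colony formation of MDA-MB-231 cells grown 7 days with 3 µM compound or 0.1% DMSO; colony numbers counted and compared against control.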

Homo sapiens = species on record: Homo sapiens; assay: Selectivity ratio of IC50 for Aurora B (unknown origin) to IC50 for Aurora A (unknown origin)
Mus musculus [16] = assay: Toxicity in BALB/c athymic nude mouse xenografted with human MDA-MB-231 cells assessed as effect on PLT level at 30 mg/kg, ig administered every 2 days for 18 days measured post last dose; assay type: organism-based; conditions: in vivo, po; in short: as §1
MDA-MB-231 [17] = assay: Antitumor activity against human MDA-MB-231 cells xenografted in BALB/c athymic nude mouse assessed as tumor growth inhibition at 30 mg/kg, ig administered every 2 days for 18 days relative to control; assay type: functional; conditions: MDA-MB-231, po, read-out: TGI; in short: as §3
[18] = molecular target: Voltage-gated inwardly rectifying potassium channel KCNH2 (Homo sapiens, UniProt Q12809); assay: Inhibition of human ERG expressed in CHO cells at -80 mV holding potential by whole-cell patch clamp method; assay type: cell-based
Chain of Voltage-gated inwardly rectifying potassium channel KCNH2 (Q12809 whole entry): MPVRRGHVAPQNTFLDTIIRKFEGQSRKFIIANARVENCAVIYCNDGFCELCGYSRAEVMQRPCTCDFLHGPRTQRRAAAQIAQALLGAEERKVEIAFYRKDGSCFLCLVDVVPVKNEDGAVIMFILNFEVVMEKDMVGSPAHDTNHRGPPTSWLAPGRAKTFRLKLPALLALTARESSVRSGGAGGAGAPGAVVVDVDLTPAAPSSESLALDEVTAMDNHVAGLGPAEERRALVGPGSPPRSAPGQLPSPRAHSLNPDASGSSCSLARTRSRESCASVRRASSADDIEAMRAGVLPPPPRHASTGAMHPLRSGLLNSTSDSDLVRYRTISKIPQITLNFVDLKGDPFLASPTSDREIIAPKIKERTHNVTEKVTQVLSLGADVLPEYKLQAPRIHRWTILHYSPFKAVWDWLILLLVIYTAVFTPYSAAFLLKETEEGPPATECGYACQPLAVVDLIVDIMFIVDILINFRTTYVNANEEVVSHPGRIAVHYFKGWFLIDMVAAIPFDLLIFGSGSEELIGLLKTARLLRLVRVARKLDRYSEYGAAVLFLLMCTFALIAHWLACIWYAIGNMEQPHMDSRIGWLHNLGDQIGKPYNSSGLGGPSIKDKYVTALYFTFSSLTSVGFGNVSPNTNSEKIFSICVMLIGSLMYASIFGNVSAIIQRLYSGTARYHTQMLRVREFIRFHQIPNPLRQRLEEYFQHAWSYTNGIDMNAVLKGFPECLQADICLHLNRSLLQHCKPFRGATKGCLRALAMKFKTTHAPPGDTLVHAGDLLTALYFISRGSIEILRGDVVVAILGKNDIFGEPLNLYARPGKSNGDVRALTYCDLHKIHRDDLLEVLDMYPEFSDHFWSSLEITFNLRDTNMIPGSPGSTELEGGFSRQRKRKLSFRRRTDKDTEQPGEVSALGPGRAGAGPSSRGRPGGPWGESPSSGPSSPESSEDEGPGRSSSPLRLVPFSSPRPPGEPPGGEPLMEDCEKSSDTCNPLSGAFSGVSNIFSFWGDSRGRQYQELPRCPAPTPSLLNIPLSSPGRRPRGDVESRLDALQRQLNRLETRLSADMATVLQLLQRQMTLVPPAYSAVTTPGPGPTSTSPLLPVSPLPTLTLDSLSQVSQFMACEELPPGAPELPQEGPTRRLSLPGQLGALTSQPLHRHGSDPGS

MDA-MB-231 [19] = assay: Antitumor activity against human MDA-MB-231 cells xenografted in BALB/c athymic nude mouse assessed as tumor weight at 30 mg/kg, ig administered every 2 days for 18 days (reference value: 1.7 +/- 0.84 g); assay type: functional; in short: as §3
MDA-MB-231 [20] = assay: Cell cycle arrest in human MDA-MB-231 cells assessed as accumulation at G2/M phase after 24 hrs by propidium iodide staining based flow cytometry; assay type: functional
In short: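 MDA-MB-231 cells exposed to test compound at indicated doses, MLN8237, or 0.1% DMSO control for 24 h; cell-cycle distribution, including G2/M and 4N/8N populations, read by flow cytometry.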

MDA-MB-231 [21] = assay: Induction of apoptosis in human MDA-MB-231 cells assessed as annexin-V positive cells at 2 uM after 48 hrs by Annexin-V-FITC/propidium iodide staining based flow cytometry (reference value: 15.46 +/- 1.18%); assay type: functional
Mus musculus [22] = assay: Toxicity in BALB/c athymic nude mouse xenografted with human MDA-MB-231 cells assessed as effect on spleen weight at 30 mg/kg, ig administered every 2 days for 18 days measured post last dose; assay type: organism-based; conditions: in vivo, po; in short: as §2

IC50 (Aurora kinase B [3]): 2520 nM
IC50 (K562): 1090 nM
inhibition (INH) (Aurora kinase B [9]): Not Active
IC50 (MOLT-4): 821 nM
IC50 (MDA-MB-231 [14]): 1190 nM
Ratio IC50 (Homo sapiens): 66
SMILES: CCOC(=O)C1CCN(c2ccc3c(Nc4cc(C)[nH]n4)nc(-c4ccccc4)nc3c2)CC1
Activity (Mus musculus [1]): Non-Toxic
Activity (Mus musculus [2]): Non-Toxic
Activity (Mus musculus [4]): Non-Toxic
Activity (MDA-MB-231 [5]): Active
Activity (MDA-MB-231 [6]): Active
Activity (Mus musculus [7]): Non-Toxic
Activity (Mus musculus [8]): Non-Toxic
Activity (Mus musculus [10]): Non-Toxic
Activity (Mus musculus [11]): Non-Toxic
Activity (Mus musculus [12]): Non-Toxic
Activity (MDA-MB-231 [13]): 47.1%
Activity (MDA-MB-231 [15]): Active
Activity (Mus musculus [16]): Non-Toxic
inhibition in vivo at 30 mg/kg (MDA-MB-231 [17]): 45%
IC50 [18]: > 10000 nM
Activity (MDA-MB-231 [19]): 0.85 g
Activity (MDA-MB-231 [20]): Dose-dependent effect
Activity (MDA-MB-231 [21]): 42.33%
Activity (Mus musculus [22]): Non-Toxic
